HTR5A inv ctr – counter-screen for OPRM1-OPRD1 inverse agonists: human HTR5A inverse agonism | P47898 | HTR5A cell line, luminescence | inhibition, % at 9.3 µM | 340,000 compounds, 0.083% hits | AID 504634; in the data active means inhibition mostly above about 23%, no sharp cut-off; inactive means mostly below about 18%;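 further: 0% = cells with DMSO and 100% = no-cell wells with DMSO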
MOR-DOR inv ag – mu-delta opioid heterodimer inverse agonism; inhibition, % at 9.3 µM; 340,000 compounds, 0.21% hits; cell-based MOR-DOR heterodimer luminescence; in the data active means inhibition above about 22%, passing the limit was not always enough;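 further: 0% = cells with DMSO and 100% = wells without cells with DMSO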
HTR5A ag – HTR5A agonism, opioid heterodimer counter-screen | HTR5A agonist assay, luminescence, cell-based | 340,000 compounds, 0.61% hits | AID 504692 | activation, % at 9.3 µM; in the data active means activation mostly above about 9.5%, no sharp cut-off; inactive means mostly below about 7.6%;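 further: 0% = cells with vehicle only and 100% = reference agonist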
MOR-DOR ag – OPRM1-OPRD1 heterodimerization agonism | activation, % at 9.3 µM | 340,000 compounds, 0.3% hits | AID 504326 | cells, luminescence | P35372+P41143;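 further: 0% = vehicle-treated cells and 100% = reference agonist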
Hep lipid drop – modulators of hepatic lipid droplet formation; AML12 mouse hepatocytes, oleate lipid droplets, BODIPY imaging; 240,000 compounds, 0.4% hits; AID 1656; inhibition, % at 6.5 µM;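 active means lipid droplet intensity inhibited by at least 50%, with more than 500 cells counted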
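Assay system: AML12 hepatocytes (mouse) / Also added: 100 µM oleic acid challenge / Times: overnight treatment with compound plus oleate / Detection: high-content imaging of BODIPY-stained droplets and DAPI nuclei / Evaluation: % inhibition of lipid droplet signal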
OPRM1-D1 ag cf – confirmation of human OPRM1-OPRD1 heterodimerization agonists; 830 compounds, 45% hits; cells, MOR-DOR heterodimerization, luminescence complementation; shares compounds with MOR-DOR ag; activation, % at 9.3 µM;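 further: 0% = vehicle-treated cells and 100% = reference agonist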
HTR5A ag ctr2 – activates human HTR5A in OPRM1-OPRD1 agonist counter-screen | shares compounds with MOR-DOR ag | 830 compounds, 8% hits | activation, % at 9.3 µM | HTR5A agonist counterscreen, cell luminescence; in the data active means activation above about 17%;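 further: 0% = vehicle-treated cells and 100% = reference agonist response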
An asterisk follows results filed as active; i = inactive; x = no result given. A selection: hits, their analogues and other compounds. The true share with any hit is near 1.4%. Unless noted, no stated cut-off is given here; in the data, active means activation above about 18%; inactive means the rest.

SMILES	HTR5A inv ctr	MOR-DOR inv ag	HTR5A ag	MOR-DOR ag	Hep lipid drop	OPRM1-D1 ag cf	HTR5A ag ctr2
Cc1cccc(NC(=O)c2cc(-c3cc(C)ccc3O)n[nH]2)c1	5	-102	-1	18*	16	14	1
CCc1nnc(NC(=O)c2nc(S(=O)(=O)Cc3ccccc3)ncc2Cl)s1	-31	-24	8	5	-24	x	x
O=C(CSc1nnc(-c2ccc(Cl)cc2)n1-c1ccc(Cl)cc1)N/N=C/c1ccccc1C(=O)O	x	x	x	x	30	x	x
COCCN(CCOC)C(=O)CSc1ccc(S(=O)(=O)N2CCN(C)CC2)cn1	5	-138	-2	32*	x	0	2
CCOc1ccc(NC(=O)CN(C)C(=O)/C=C/c2ccc(S(=O)(=O)N3CCCCCC3)cc2)cc1OCC	4	7	-2	-1	x	x	x
CC(NC(=O)CNC(=O)c1ccc2c(c1)OCO2)c1ccc(S(N)(=O)=O)cc1 (stereo not given)	8	15	2	-4	x	x	x
COc1ccc(C2NC(=O)N(C)C3=C2C(=O)CC(C)(C)C3)cc1OC (stereo not given)	-5	11	2	-2	0	x	x
CCOc1ccc2nc(NCCNC(=O)Nc3ccccc3)c(C#N)cc2c1	-12	-289	3	50*	-6	29*	7
CN(C)C(CNC(=O)c1cccc(S(=O)(=O)N(C)C)c1)c1ccccc1 (stereo not given)	-15	-178	4	33*	-13	2	26*
N#C/C(=C\c1ccc([N+](=O)[O-])o1)c1nc2ccccc2[nH]1	x	x	x	x	0	x	x
COc1cccc(CNCCc2c[nH]c3ccccc23)c1OCc1ccccc1	-45	-99	10	18*	-17	27*	8
CCCc1cc(=O)n2nc(N3CCC(C(=O)Nc4c(F)c(F)c(F)c(F)c4F)CC3)sc2n1	-7	14	-2	-3	20	x	x
OC(CN1CCN(C(c2ccccc2)c2ccccc2)CC1)c1ccccc1 (stereo not given)	11	-92	-3	19*	x	33*	5
COc1ccc(C(CNC(=O)c2ccc3c(c2)OCCO3)N(C)C)cc1 (stereo not given)	6	i	-2	132*	0	148*	1
COc1ccc(OC)c(N(CC(=O)N2CCCC2)S(=O)(=O)c2ccccc2)c1	-31	16	12	-3	-5	x	x
Cc1ccc(CSCC(=O)N/N=C/c2sccc2C)cc1	23	-478	-6	89*	-18	180*	4
O/N=C1\CCCc2ccccc21	2	13	-1	-2	3	x	x
CCCc1nc2c(=O)n(C)c(=O)nc-2n(C)n1	-26	-130	9.4*	28*	-15	337*	0
CCOC(=O)c1c(S(=O)(=O)NC2CCN(C(=O)OCC)CC2)c(C)n(C)c1C	7	7	-2	-1	-1	x	x
O=C(CN1C(=O)NC(c2ccc(F)cc2)C1=O)Nc1ccc2c(c1)OCCO2 (stereo not given)	-6	19	3	-5	x	x	x
COc1cc2ccccc2cc1C(=O)NCC(c1cccs1)N(C)C (stereo not given)	5	-375	-2	72*	28	0	6
COc1cccc(N2CCN(c3ncnc4c3cnn4-c3ccc(C)cc3C)CC2)c1	4	-130	-2	23*	x	27*	15
CCOc1ccc2nc(NC3=NC(C)(C)C=C(C)N3)nc(C)c2c1	0	i	0	158*	-24	1	-1
O=Cc1cn(-c2ccccc2)nc1-c1ccc(F)cc1	-6	-47	2	9	19	x	x
O=C(Cn1ncc2c([nH]c3ccccc32)c1=O)N1CCc2ccccc2C1	-19	-176	-3	32*	7	26*	1
SMILES	HTR5A inv ctr	MOR-DOR inv ag	HTR5A ag	MOR-DOR ag	Hep lipid drop	OPRM1-D1 ag cf	HTR5A ag ctr2
Cc1ccc(-c2nnc(N3CCOCC3)c3ccccc23)cc1S(N)(=O)=O	-11	7	3	-1	x	x	x
Cc1cc(=O)oc2cc(NC(=O)C3COc4ccccc4O3)ccc12 (stereo not given)	-1	-122	1	20*	5	39*	14
CCc1cccc(CC)c1NC(=S)NCC(c1cccnc1)N(C)C (stereo not given)	14	i	-2	150*	4	-2	0
O=C(COC(=O)c1ccc(O)cc1)c1ccc(S(=O)(=O)N2CCCCC2)cc1	7	3	-3	-1	x	x	x
Cc1cccc(CCN2C(Nc3ccccc3)=NC[C@@H]2CC(C)C)c1	9	-173	9	38*	x	0	-2
O=C(NCCc1ccncc1)Nc1ccc(Cl)c(Cl)c1	36	-12	0	2	5	x	x
CN1CCN(c2ccc(NC(=O)c3ccc(-c4ccccc4F)o3)cc2)CC1	-38	i	4	158*	x	249*	7
Cc1ccc(-c2csc(/C(C#N)=C(\O)CCl)n2)cc1	-15	-90	6	20*	3	17	10
COc1ccc(C(CNC(=O)C(Cc2ccccc2)NC(N)=O)N(C)C)cc1 (stereo not given)	-2	-117	1	23*	x	269*	-2
Oc1[nH]c2ccccc2c1N=Nc1ccccc1Cl	4	9	-1	-2	x	x	x
NC1=C(Cl)C(=O)c2ccc(S(N)(=O)=O)cc2C1=O	-61	-194	16*	39*	x	3	2
CC(C)n1nccc1N(Cc1ccc(Br)cc1)S(=O)(=O)c1ccccc1	3	-51	6	8	-2	x	x
COc1ccc(Oc2ccc(C(F)(F)F)cc2N)cc1	-16	-90	-1	18*	15	8	0
CC(COc1ccccc1)N1CCC(CO)(CCc2ccccc2)CC1 (stereo not given)	-6	i	2	176*	-29	0	0
CCOC(=O)c1c(C)[nH]c(O)c1C=Nc1ccc(Cl)cc1	8	-236	-3	39*	x	13	2
Cc1ccc(N(CC(=O)Nc2c(C)n(C)n(-c3ccccc3)c2=O)S(C)(=O)=O)c(C)c1	5	0	2	0	-4	x	x
CN(C)C(CNC(=S)Nc1cccc(Cl)c1)c1ccccc1 (stereo not given)	-19	i	9	357*	-9	421*	3
COc1ccc(CNC(=O)C2CCCN2S(=O)(=O)c2ccc(F)cc2)cc1 (stereo not given)	20	1	-1	0	2	x	x

Source: PubChem BioAssay (several laboratories)
